Measurements as given in publication PMC7275135 (Applied Microbiology and Biotechnology, 2020).
Where a SMILES comes first, the peptide text is derived from it.

Key:
[1] = test system: S. epidermidis ATCC 12228; experiment: MIC, microtiter plate assay; type: cell-based, Staphylococcus epidermidis; conditions: triplicate
MEECs = experiment: Cytotoxicity, MTT assay; type: cell-based, mouse; conditions: 256 μg/mL, n = 4
Gram-positive bacteria = experiment: MIC range over the Gram-positive strains; type: cell-based; conditions: S. aureus CVCC 546, S. epidermidis ATCC 12228, S. pneumoniae CVCC 2350, S. suis CVCC 3928
S. aureus CVCC 546 [2] = experiment: Membrane depolarization, Rhodamine 123 flow cytometry; type: cell-based, Staphylococcus aureus; conditions: 2 h, 10^8 CFU/mL
S. aureus CVCC 546 [3] = experiment: S. aureus-induced endometritis model of mice; type: in vivo, mouse; conditions: 10-mg/kg
[4] = test system: intracellular S. aureus CVCC 546; experiment: Intracellular antimicrobial activity in MEECs; type: cell-based, Staphylococcus aureus; conditions: 24 h treatment, dose-dependent, colony counting
In short: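 MEECs in antibiotic-free DMEM, seeded at 2.5 × 10^5 cells/mL and grown 24 h, then infected with an equal volume of S. aureus CVCC 546 (2.5 × 10^7 CFU/mL) for 0.5 h. Extracellular bacteria killed with lysostaphin 50 μg/mL for 1 h, then PBS wash.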

[5] = test system: LTA-induced cytokines from RAW 264.7; experiment: LTA neutralization, cytokine ELISA; type: cell-based, mouse; conditions: RAW 264.7, LTA-stimulated, 25-μg/mL

SMILES	MICs [1]	cell viability toward MEECs (MEECs)	MICs (range over strains) (Gram-positive bacteria)	Rh 123 fluorescence intensity increased by (S. aureus CVCC 546 [2]; 1 × MIC)	Rh 123 fluorescence intensity increased by (S. aureus CVCC 546 [2]; 2 × MIC)	histopathology of uteri (H&E) (S. aureus CVCC 546 [3])	killing of S. aureus CVCC 546 in MEEC cells [4]	IL-10 increased by [5]
CC[C@H](C)[C@@H]1NC(=O)[C@@H]2CSSC[C@@H](C(=O)N[C@@H](CCCNC(=N)N)C(=O)N[C@@H](CCCCN)C(=O)O)NC(=O)[C@H](CC(N)=O)NC(=O)[C@@H]3CSSC[C@H](NC(=O)[C@H](C)NC(=O)[C@H](C)NC(=O)[C@H](Cc4c[nH]cn4)NC(=O)CNC(=O)[C@H](C(C)C)NC(=O)[C@H](CCCCN)NC(=O)[C@H](Cc4ccccc4)NC(=O)[C@@H]4CCCN4C(=O)[C@H](CO)NC(=O)[C@H](CC(C)C)NC(=O)[C@H](CC(C)C)NC(=O)[C@H](CC(=O)O)NC(=O)[C@@H](NC(=O)[C@@H](NC(=O)[C@H](C)N)[C@@H](C)O)CSSC[C@H](NC(=O)[C@H](Cc4c[nH]c5ccccc45)NC(=O)CNC(=O)CNC(=O)[C@H](CCCNC(=N)N)NC(=O)[C@H](CCCCN)NC(=O)CNC(=O)[C@H](CCCNC(=N)N)NC(=O)[C@H](C)NC1=O)C(=O)N[C@@H](CC(=O)O)C(=O)N[C@@H](CCCCN)C(=O)N[C@@H](CCCNC(=N)N)C(=O)N[C@@H](C)C(=O)N[C@@H](C(C)C)C(=O)N3)C(=O)N[C@@H](C)C(=O)N[C@@H](C)C(=O)N[C@@H](Cc1c[nH]cn1)C(=O)N2 [DLP4] (HELM PEPTIDE1{A.T.C.D.L.L.S.P.F.K.V.G.H.A.A.C.A.A.H.C.I.A.R.G.K.R.G.G.W.C.D.K.R.A.V.C.N.C.R.K}$PEPTIDE1,PEPTIDE1,3:R3-30:R3|PEPTIDE1,PEPTIDE1,16:R3-36:R3|PEPTIDE1,PEPTIDE1,20:R3-38:R3$$$V2.0; N-terminus assumed)	14.99 µM	74.14%	3.75~14.99 μM	–	–	–	–	–
CN[C@H](CC(C)C)C(=O)N[C@H]1C(=O)N[C@@H](CC(N)=O)C(=O)N[C@H]2C(=O)N[C@H]3C(=O)N[C@H](C(=O)N[C@H](C(=O)O)c4cc(O)cc(O)c4-c4cc3ccc4O)[C@H](O)c3ccc(c(Cl)c3)Oc3cc2cc(c3O[C@@H]2O[C@H](CO)[C@@H](O)[C@H](O)[C@H]2O[C@H]2C[C@](C)(N)[C@H](O)[C@H](C)O2)Oc2ccc(cc2Cl)[C@H]1O [vancomycin]	–	90.15%	–	23.1%	26.6%	Only a small amount of scattered inflammatory cells were observed in part of uterus	over 99%	81.26%
